Measurements reported in publication PMC9134932 (CNS Oncology, 2022).
pIC50: −log10 of the molar value. Several values for one entry are separate records, joined by “and”; a condition that tells them apart may be missing. Equal entries are not always repeated. Where two headings read alike, the source gives them in different places. Marks after values point to notes of the source that are not given here.

How the values were obtained:
GL261 glioma model = conditions: cited from earlier work
[1] = system: immune modulatory effects; conditions: cited from earlier work
[2] = three weeks after the last administration; range: 0.52-4.0; no reference given; cited from earlier work
glioma cancer cells = conditions: read-out: direct IC50 of glioma cancer cells; cited from earlier work
PBMCs = assay: Immune monitoring of patient PBMCs; type: in vivo, human; conditions: for Th1 to Th2 ratio: % CD3+ CD4+ IFN-γ+ divided by % CD3+ CD4+ IL-4+ T cells; for Cytotoxic CD8 to Treg ratio: % CD3+ CD8+ IFN-γ+ divided by % CD3+ CD4+ CD25+ Foxp3+ cells
How it was run: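 PBMCs were taken at C1D1 0 and 4 h, C1D2 0 h, and C1D8 0 and 4 h, then isolated from heparinised blood on Ficoll 1077. Cells were held 4–5 h at 37°C in T cell medium with protein transport inhibitor, Fc-blocked 15 min on ice, and given fixable viability dye 30 min at 4°C. Surface staining, fix/perm and intracellular staining followed, then flow cytometry. Th1:Th2 = %CD3+CD4+IFN-γ+ / %CD3+CD4+IL-4+. CD8:Treg = %CD3+CD8+IFN-γ+ / %CD3+CD4+CD25+FoxP3+.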

[3] = PK of WP1066 in human plasma; type: in vivo; conditions: 1-8 mg/kg oral
[4] = system: genetically engineered murine models of gliomas; conditions: p < 0.01; cited from earlier work
[5] = i.v. 40 mg/kg, no reference given, cited from earlier work
[6] = system: recurrent glioblastoma (GBM); assay: Clinical outcome: PFS, OS, MRI response; type: in vivo, human
How it was run: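 Oral dosing as weight-based powder reconstituted into a liquid suspension just before intake, BID on Mon/Wed/Fri for 2 weeks of each 28-day cycle, for up to 12 cycles or until progression. MRI at baseline, then about every 2–3 months, scored by iRANO on FLAIR and post-contrast T1WI. Intention-to-treat population. Kaplan–Meier estimates of PFS and OS, with OS counted from initial diagnosis.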

[7] = system: established intracerebral melanoma; conditions: versus 0% of vehicle control mice (p = 0.0076); cited from earlier work
[8] = system: patients with recurrent malignant glioma; assay: Phase I dose escalation; type: in vivo, human
How it was run: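 Dose assignment used accelerated titration, then 3 + 3. Planned levels were 1, 2, 4, 8 and 16 mg/kg, given BID on Mon/Wed/Fri for 2 weeks per 28-day cycle, as an oral suspension. Toxicity was assessed at baseline and before each cycle, graded by CTCAE v4.0. Dose was held for grade II toxicity and cut by 30% or one level for grade III. DSMB approval was required before each cohort change.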

[9] = no reference given, cited from earlier work
p-STAT3 (Y705) in PBMCs = assay: Intracellular p-STAT3 staining of patient PBMCs by flow cytometry; type: in vivo, human
How it was run: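 Blood was processed at once because the p-STAT3 signal decays ex vivo. Ficoll-isolated PBMCs (6 × 10^6 in PBS) were fixed in 2% paraformaldehyde (final) for 10 min at 37°C, then permeabilised in ice-cold 90% methanol for 30 min. Staining was PE-anti-p-STAT3 (Y705) for 1 h at RT, in duplicate wells, with duplicate isotype-control wells and one unstained well. Duplicate specimens were run in parallel. Read-out was % p-STAT3+ PBMCs by flow cytometry versus baseline (0 h); paired t-test.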

[10] = 1 mg/kg, C1D1 0 h (baseline before first dose)
[11] = 2 mg/kg, C1D1 0 h (baseline before first dose)
[12] = 4 mg/kg, C1D1 0 h (baseline before first dose)
[13] = 8 mg/kg, C1D1 0 h (baseline before first dose)
[14] = count in enrolled patient population (n = 8), all dose levels
[15] = sum over all toxicities, enrolled patient population (n = 8)

For `C[C@H](NC(=O)/C(C#N)=C/c1cccc(Br)n1)c1ccccc1` [WP1066], the “therapeutic effect in combination with radiation therapy” value (GL261 glioma model; GL261 glioma model, lost in immune-incompetent animals) is given as “long-term survivors and enhanced median survival time relative to monotherapy”, the “therapeutic effect as monotherapy” value (GL261 glioma model; preclinical murine studies, 60 mg/kg) is given as “failed to demonstrate any therapeutic effect” and the “concentration at which immune modulatory effects start” value [1] is given as “around 0.1 μM”. For the same compound, the “concentration within orthotopic brain tumors” value [2] was 2.3 µM, the pIC50 (glioma cancer cells) was 5.30 to 5.70 and the “% IFN-γ+ CD8 T cells” value (PBMCs; [10]) was 8.3%. The “% of FoxP3 Tregs” value (PBMCs; [10]) was 6.9%, the “Th1 to Th2 ratio” value (PBMCs; 1 mg/kg, C1D1 0 h (baseline)) was 0.3 and the “Cytotoxic CD8 to Treg ratio” value (PBMCs; 1 mg/kg, C1D1 0 h (baseline)) was 1.2. For the same compound, the “% IFN-γ+ CD8 T cells” value (PBMCs; 1 mg/kg, C1D8 4 h) was 45.3%, the “% of FoxP3 Tregs” value (PBMCs; 1 mg/kg, C1D8 4 h) was 3.9% and the “Th1 to Th2 ratio” value (PBMCs; 1 mg/kg, C1D8 4 h) was 1.0. For the same compound, the “Cytotoxic CD8 to Treg ratio” value (PBMCs; 1 mg/kg, C1D8 4 h) was 11.7, the “% IFN-γ+ CD8 T cells” value (PBMCs; [11]) was 8.8% and the “% of FoxP3 Tregs” value (PBMCs; [11]) was 8.8%. The “% IFN-γ+ CD8 T cells” value (PBMCs; 2 mg/kg, C1D8 4 h) was 7.0%, the “% of FoxP3 Tregs” value (PBMCs; 2 mg/kg, C1D8 4 h) was 7.6% and the “Th1 to Th2 ratio” value (PBMCs; 2 mg/kg, C1D8 4 h) was 0.5. The “Cytotoxic CD8 to Treg ratio” value (PBMCs; 2 mg/kg, C1D8 4 h) was 0.9, the “% IFN-γ+ CD8 T cells” value (PBMCs; [12]) was 4.6% and 0.9% and 4.0% and the “% of FoxP3 Tregs” value (PBMCs; [12]) was 5.3^§ % and 4.9% and 4.0%. For the same compound, the “% of FoxP3 Tregs” value (PBMCs; 4 mg/kg, C1D8 4 h) was 8.4% and 5.9%, the “% IFN-γ+ CD8 T cells” value (PBMCs; [13]) was 27.4% and 31.7% and the “% of FoxP3 Tregs” value (PBMCs; [13]) was 3.7% and 2.4% and 6.9%. The “Cytotoxic CD8 to Treg ratio” value (PBMCs; 8 mg/kg, C1D1 0 h (baseline)) was 7.4 and 4.6, the “% IFN-γ+ CD8 T cells” value (PBMCs; 8 mg/kg, C1D8 4 h) was 3.6% and 0.1% and the “% of FoxP3 Tregs” value (PBMCs; 8 mg/kg, C1D8 4 h) was 5.4% and 2.1% and 5.8%. The “Th1 to Th2 ratio” value (PBMCs; 8 mg/kg, C1D8 4 h) was 2.4 and 1.8, the “FoxP3+ Tregs in PBMCs versus baseline” value (PBMCs; after 172 h of treatment) was “not significantly altered” and the “dose dependence of Cmax” value [3] was “dose dependent increase in the Cmax”. The “increase in median survival time” value [4] was 55.5%, the “mean concentration within the brain” value ([5]; at 15 min) was 162 µM and the “mean concentration within the brain” value ([5]; at 6 h) was 6 µM. The “6-month PFS (PFS6) rate” value ([6]; 8 patients) was 0%, the longest response duration ([6]; 8 patients) was “exceeded 3.25 months” and the “estimated 1-year OS rate” value ([6]; Kaplan-Meier, 8 patients) was 100%. For the same compound, the “median overall survival (OS)” value ([6]; from the time of the initial diagnosis, 95% CI: 22.5 months-NA months) was 25 months, the Survival weeks ([6]; individual patient at 1 mg/kg) was “Alive” and the Survival weeks ([6]; individual patient at 2 mg/kg) was 65 weeks. For the same compound, the Survival weeks ([6]; individual patients at 4 mg/kg, 4 mg/kg) was 108 weeks and 109 weeks and 194 weeks, the Survival weeks ([6]; individual patients at 8 mg/kg, 8 mg/kg) was 115 weeks and 98 weeks and Alive and the “animals surviving long term” value [7] was 80%. For the same compound, the “hematological events such as thrombocytopenia or lymphopenia” value ([8]; 8 patients, 1-8 mg/kg) was “no significant hematological events”, the treatment-related deaths ([8]; 8 patients, 1-8 mg/kg) was “No treatment-related deaths occurred” and the “patients with the most common adverse event, grade 1 nausea and diarrhea” value ([8]; 8 patients, all dose levels) was 50%. The “Alanine aminotransferase increased, Grade 1” value [8, 14] was 1, the “Alanine aminotransferase increased, Grade 2” value [8, 14] was 1 and the “Cardiac disorders, other-sinus rhythm probable left atrial enlargement, Grade 1” value [8, 14] was 1. The “Cholesterol high, Grade 1” value [8, 14] was 1, the “Creatinine increase, Grade 1” value [8, 14] was 1 and the “Diarrhea, Grade 1” value [8, 14] was 4. For the same compound, the “Diarrhea, Grade 2” value [8, 14] was 1, the “Gastrointestinal disturbance, Grade 1” value [8, 14] was 1 and the “Heartburn, Grade 1” value [8, 14] was 1. The “Lymphocyte count decrease, Grade 1” value [8, 14] was 1, the “Lymphocyte count decrease, Grade 2” value [8, 14] was 3 and the “Lymphocyte count decrease, Grade 3” value [8, 14] was 0. For the same compound, the “Lymphocyte count decrease, Grade 4” value [8, 14] was 0, the “Lymphocyte count decrease, Grade 5” value [8, 14] was 0 and the “Nausea, Grade 1” value [8, 14] was 4. For the same compound, the “Neutrophil count decreased, Grade 1” value [8, 14] was 2, the “Neutrophil count decreased, Grade 2” value [8, 14] was 0 and the “Neutrophil count decreased, Grade 3” value [8, 14] was 0. For the same compound, the “Neutrophil count decreased, Grade 4” value [8, 14] was 0, the “Neutrophil count decreased, Grade 5” value [8, 14] was 0 and the “Platelet count decrease, Grade 1” value [8, 14] was 1. For the same compound, the “Platelet count decrease, Grade 2” value [8, 14] was 0, the “Platelet count decrease, Grade 3” value [8, 14] was 0 and the “Platelet count decrease, Grade 4” value [8, 14] was 0. For the same compound, the “Platelet count decrease, Grade 5” value [8, 14] was 0, the “Vomiting, Grade 1” value [8, 14] was 1 and the “White blood cell decrease, Grade 1” value [8, 14] was 3. For the same compound, the “White blood cell decrease, Grade 2” value [8, 14] was 1, the “White blood cell decrease, Grade 3” value [8, 14] was 0 and the “White blood cell decrease, Grade 4” value [8, 14] was 0. For the same compound, the “White blood cell decrease, Grade 5” value [8, 14] was 0, the “tolerability of the oral formulation” value ([8]; dose level 4 (8 mg/kg), all three subjects) was “oral aversion to the formulation” and the “Total toxicities, Grade 2” value [8, 15] was 6. For the same compound, the “Total toxicities, Grade 3” value [8, 15] was 0, the “Total toxicities, Grade 4” value [8, 15] was 0 and the “Total toxicities, Grade 5” value [8, 15] was 0. For the same compound, the oral bioavailability ([9]; methylcellulose-based oral nanoparticle formulation) was “approximately 30%”, the “mean peak plasma concentration” value ([9]; preclinical dose of 40 mg/kg) was 4.31 µM and the “% of p-STAT3+ PBMC” value (p-STAT3 (Y705) in PBMCs; [10]) was 39.9%. The “% of p-STAT3+ PBMC” value (p-STAT3 (Y705) in PBMCs; 1 mg/kg, C1D1 4 h) was 33.4%, the “% of p-STAT3+ PBMC” value (p-STAT3 (Y705) in PBMCs; 1 mg/kg, C1D2 0 h) was 31.8% and the “% of p-STAT3+ PBMC” value (p-STAT3 (Y705) in PBMCs; 1 mg/kg, C1D8 0 h) was 19.3%. For the same compound, the “% of p-STAT3+ PBMC” value (p-STAT3 (Y705) in PBMCs; 1 mg/kg, C1D8 4 h) was 15.7%, the “% of p-STAT3+ PBMC” value (p-STAT3 (Y705) in PBMCs; [11]) was 38.1% and the “% of p-STAT3+ PBMC” value (p-STAT3 (Y705) in PBMCs; 2 mg/kg, C1D1 4 h) was 33.8%. For the same compound, the “% of p-STAT3+ PBMC” value (p-STAT3 (Y705) in PBMCs; 2 mg/kg, C1D2 0 h) was 31.5%, the “% of p-STAT3+ PBMC” value (p-STAT3 (Y705) in PBMCs; 2 mg/kg, C1D8 0 h) was 27.6% and the “% of p-STAT3+ PBMC” value (p-STAT3 (Y705) in PBMCs; 2 mg/kg, C1D8 4 h) was 34.8%. The “% of p-STAT3+ PBMC” value (p-STAT3 (Y705) in PBMCs; [12]) was 35.0% and 27.8% and 35.9%, the “% of p-STAT3+ PBMC” value (p-STAT3 (Y705) in PBMCs; 4 mg/kg, C1D1 4 h) was 28.2% and 30.9% and 36.0% and the “% of p-STAT3+ PBMC” value (p-STAT3 (Y705) in PBMCs; 4 mg/kg, C1D2 0 h) was 26.9% and 29.7% and 45.8%. For the same compound, the “% of p-STAT3+ PBMC” value (p-STAT3 (Y705) in PBMCs; 4 mg/kg, C1D8 0 h) was 37.7% and 27.3%, the “% of p-STAT3+ PBMC” value (p-STAT3 (Y705) in PBMCs; 4 mg/kg, C1D8 4 h) was 22.7% and 21.1% and 35.3% and the “lowest dose with p-STAT3 suppression in peripheral blood (PBMCs)” value (p-STAT3 (Y705) in PBMCs; oral BID, longitudinal administration) was 1 mg/kg.
